Data taken from ChEMBL document CHEMBL1926569, “Novel (E)-1-(4-methyl-2-(alkylamino)thiazol-5-yl)-3-arylprop-2-en-1-ones as potent antimicrobial agents” (2011).
Converted amounts (≈) assume the structure as drawn.

Experiments:
Candida albicans [1] = assay: Antifungal activity against Candida albicans isolated from human incubated for 72 hrs followed by serial sub-cultivation for 72 hrs by serial dilution technique; format: functional
In short: (§1)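 MFC: material from 72 h malt broth microdilution wells was serially sub-cultured into fresh broth plates and incubated a further 72 h at 28 °C. Fungicidal concentration is taken from growth after sub-culture. Duplicate, repeated three times.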

Talaromyces funiculosus [2] = assay: Ratio of bifonazole to compound for Penicillium funiculosum ATCC 36839; format: functional
Candida albicans [3] = assay: Ratio of bifonazole to compound for Candida albicans isolated from human; format: functional
Aspergillus ochraceus [4] = assay: Antifungal activity against Aspergillus ochraceus ATCC 12066 after 72 hrs by serial dilution technique; format: functional; settings: ATCC 12066, 72 h
In short: (§2)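 Modified microdilution in 96-well plates. Fungi were kept on malt agar at 4 °C. Spores were washed off in sterile 0.85% saline with 0.1% Tween 80. Compounds were dissolved at 1 mg/ml in 5% DMSO with 0.1% Tween 80 and added to malt broth with inoculum. Plates were shaken at 160 rpm for 72 h at 28 °C. Duplicate, repeated three times.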

Staphylococcus aureus [5] = assay: Antibacterial activity against Staphylococcus aureus ATCC 6538 after 24 hrs by microdilution method; format: functional; settings: ATCC 6538, 24 h
In short: (§3)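 Broth microdilution in 96-well plates. Bacterial suspensions were adjusted in sterile saline to 1.0 × 10⁵ CFU/ml, prepared daily and kept at 4 °C. Compound was added to LB broth with 1.0 × 10⁴ CFU per well and shaken at 160 rpm for 24 h at […] (so in the source). MIC is the lowest concentration with no visible growth under a binocular microscope. OD655 was also read. Duplicate, repeated three times.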

Talaromyces funiculosus [6] = assay: Antifungal activity against Penicillium funiculosum ATCC 36839 after 72 hrs by serial dilution technique; format: functional; settings: ATCC 36839, 72 h; in short: as §2
Trichoderma viride [7] = assay: Ratio of bifonazole to compound for Trichoderma viride IAM 5061; format: functional
Micrococcus flavus [8] = assay: Antibacterial activity against Micrococcus flavus ATCC 10240 incubated for 24 hrs followed by serial sub-cultivation for 24 hrs by microdilution; format: functional; settings: ATCC 10240, 24 h
In short: (§4)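 MBC: after the 24 h LB broth microdilution (1.0 × 10⁴ CFU per well, 160 rpm), wells were serially sub-cultured into fresh broth plates and incubated a further 24 h. MBC is the lowest concentration with no visible growth, taken as 99.5% killing of the original inoculum. Duplicate, repeated three times.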

Listeria monocytogenes [9] = assay: Antibacterial activity against Listeria monocytogenes NCTC 7973 after 24 hrs by microdilution method; format: functional; settings: NCTC 7973, 24 h; in short: as §3
Aspergillus ochraceus [10] = assay: Antifungal activity against Aspergillus ochraceus ATCC 12066 incubated for 72 hrs followed by serial sub-cultivation for 72 hrs by serial dilution technique; format: functional; settings: ATCC 12066, 72 h; in short: as §1
Aspergillus niger [11] = assay: Ratio of bifonazole to compound for Aspergillus niger ATCC 6275; format: functional
Candida albicans [12] = assay: Antifungal activity against Candida albicans isolated from human after 72 hrs by serial dilution technique; format: functional; in short: as §2
Aspergillus ochraceus [13] = assay: Ratio of ketoconazole to compound for Aspergillus ochraceus ATCC 12066; format: functional
Escherichia coli [14] = assay: Antibacterial activity against Escherichia coli ATCC 35210 after 24 hrs by microdilution method; format: functional; settings: ATCC 35210, 24 h; in short: as §3
Candida albicans [15] = assay: Ratio of ketoconazole to compound for Candida albicans isolated from human; format: functional
Aspergillus flavus [16] = assay: Antifungal activity against Aspergillus flavus ATCC 9643 incubated for 72 hrs followed by serial sub-cultivation for 72 hrs by serial dilution technique; format: functional; settings: ATCC 9643, 72 h; in short: as §1
Aspergillus ochraceus [17] = assay: Ratio of bifonazole to compound for Aspergillus ochraceus ATCC 12066; format: functional
Pseudomonas aeruginosa [18] = assay: Antibacterial activity against Pseudomonas aeruginosa ATCC 27853 incubated for 24 hrs followed by serial sub-cultivation for 24 hrs by microdilution; format: functional; settings: ATCC 27853, 24 h; in short: as §4
Salmonella typhimurium [19] = assay: Antibacterial activity against Salmonella Typhimurium ATCC 13311 after 24 hrs by microdilution method; format: functional, Salmonella enterica subsp. enterica serovar Typhimurium; settings: Salmonella enterica, ATCC 13311, 24 h; in short: as §3
Bacillus cereus [20] = assay: Antibacterial activity against clinical isolate of Bacillus cereus after 24 hrs by microdilution method; format: functional; in short: as §3
Penicillium ochrochloron [21] = assay: Ratio of ketoconazole to compound for Penicillium ochrochloron ATCC 9112; format: functional
Trichoderma viride [22] = assay: Antifungal activity against Trichoderma viride IAM 5061 incubated for 72 hrs followed by serial sub-cultivation for 72 hrs by serial dilution technique; format: functional; settings: IAM 5061, 72 h; in short: as §1
Pseudomonas aeruginosa [23] = assay: Ratio of ampicillin MIC to compound MIC for Pseudomonas aeruginosa ATCC 27853; format: functional
Penicillium ochrochloron [24] = assay: Antifungal activity against Penicillium ochrochloron ATCC 9112 after 72 hrs by serial dilution technique; format: functional; settings: ATCC 9112, 72 h; in short: as §2
Listeria monocytogenes [25] = assay: Antibacterial activity against Listeria monocytogenes NCTC 7973 incubated for 24 hrs followed by serial sub-cultivation for 24 hrs by microdilution; format: functional; settings: NCTC 7973, 24 h; in short: as §4
Aspergillus ochraceus [26] = assay: Antifungal activity against Aspergillus ochraceus after 72 hrs by serial dilution technique
Micrococcus flavus [27] = assay: Antibacterial activity against Micrococcus flavus ATCC 10240 after 24 hrs by microdilution method; format: functional; settings: ATCC 10240, 24 h; in short: as §3
Pseudomonas aeruginosa [28] = assay: Antibacterial activity against Pseudomonas aeruginosa ATCC 27853 after 24 hrs by microdilution method; format: functional; settings: ATCC 27853, 24 h; in short: as §3
Enterococcus faecalis [29] = assay: Antibacterial activity against Enterococcus faecalis isolated from human after 24 hrs by microdilution method; format: functional; in short: as §3
Staphylococcus aureus [30] = assay: Antibacterial activity against Staphylococcus aureus ATCC 6538 incubated for 24 hrs followed by serial sub-cultivation for 24 hrs by microdilution method; format: functional; settings: ATCC 6538, 24 h; in short: as §4
Aspergillus niger [31] = assay: Antifungal activity against Aspergillus niger ATCC 6275 incubated for 72 hrs followed by serial sub-cultivation for 72 hrs by serial dilution technique; format: functional; settings: ATCC 6275, 72 h; in short: as §1
Talaromyces funiculosus [32] = assay: Antifungal activity against Penicillium funiculosum ATCC 36839 incubated for 72 hrs followed by serial sub-cultivation for 72 hrs by serial dilution technique; format: functional; settings: ATCC 36839, 72 h; in short: as §1
Aspergillus niger [33] = assay: Antifungal activity against Aspergillus niger ATCC 6275 after 72 hrs by serial dilution technique; format: functional; settings: ATCC 6275, 72 h; in short: as §2
Enterococcus faecalis [34] = assay: Antibacterial activity against Enterococcus faecalis isolated from human incubated for 24 hrs followed by serial sub-cultivation for 24 hrs by microdilution; format: functional; in short: as §4
Penicillium ochrochloron [35] = assay: Ratio of bifonazole to compound for Penicillium ochrochloron ATCC 9112; format: functional
Aspergillus flavus [36] = assay: Antifungal activity against Aspergillus flavus ATCC 9643 after 72 hrs by serial dilution technique; format: functional; settings: ATCC 9643, 72 h; in short: as §2
Aspergillus fumigatus [37] = assay: Antifungal activity against Aspergillus fumigatus isolated from human incubated for 72 hrs followed by serial sub-cultivation for 72 hrs by serial dilution technique; format: functional; in short: as §1
Escherichia coli [38] = assay: Antibacterial activity against Escherichia coli ATCC 35210 incubated for 24 hrs followed by serial sub-cultivation for 24 hrs by microdilution; format: functional; settings: ATCC 35210, 24 h; in short: as §4
Penicillium ochrochloron [39] = assay: Antifungal activity against Penicillium ochrochloron ATCC 9112 incubated for 72 hrs followed by serial sub-cultivation for 72 hrs by serial dilution technique; format: functional; settings: ATCC 9112, 72 h; in short: as §1
Salmonella typhimurium [40] = assay: Antibacterial activity against Salmonella Typhimurium ATCC 13311 incubated for 24 hrs followed by serial sub-cultivation for 24 hrs by microdilution; format: functional, Salmonella enterica subsp. enterica serovar Typhimurium; settings: Salmonella enterica, ATCC 13311, 24 h; in short: as §4
Trichoderma viride [41] = assay: Antifungal activity against Trichoderma viride IAM 5061 after 72 hrs by serial dilution technique; format: functional; settings: IAM 5061, 72 h; in short: as §2
Bacillus cereus [42] = assay: Antibacterial activity against clinical isolate of Bacillus cereus incubated for 24 hrs followed by serial sub-cultivation for 24 hrs by microdilution; format: functional; in short: as §4
Aspergillus fumigatus [43] = assay: Ratio of ketoconazole to compound for Aspergillus fumigatus isolated from human; format: functional

SMILES: CNc1nc(C)c(C(=O)/C=C/c2cccc(Cl)c2Cl)s1
- MFC (Candida albicans [1]): 61.2 µM (≈ 20 µg/mL)
- Ratio (Talaromyces funiculosus [2]): 10
- Ratio (Candida albicans [3]): 10
- MIC (Aspergillus ochraceus [4]): 30.6 µM (≈ 10 µg/mL)
- MIC (Staphylococcus aureus [5]): 61.2 µM (≈ 20 µg/mL)
- MIC (Talaromyces funiculosus [6]): 30.6 µM (≈ 10 µg/mL)
- Ratio (Trichoderma viride [7]): 10
- MBC (Micrococcus flavus [8]): 91.7 µM (≈ 30 µg/mL)
- MIC (Listeria monocytogenes [9]): 91.7 µM (≈ 30 µg/mL)
- MFC (Aspergillus ochraceus [10]): 61.2 µM (≈ 20 µg/mL)
- Ratio (Aspergillus niger [11]): 10
- MIC (Candida albicans [12]): 45.9 µM (≈ 15 µg/mL)
- Ratio (Aspergillus ochraceus [13]): 10
- MIC (Escherichia coli [14]): 45.9 µM (≈ 15 µg/mL)
- Ratio (Candida albicans [15]): 10
- MFC (Aspergillus flavus [16]): 76.5 µM (≈ 25 µg/mL)
- Ratio (Aspergillus ochraceus [17]): 10
- MBC (Pseudomonas aeruginosa [18]): 91.7 µM (≈ 30 µg/mL)
- MIC (Salmonella typhimurium [19]): 61.2 µM (≈ 20 µg/mL)
- MIC (Bacillus cereus [20]): 45.9 µM (≈ 15 µg/mL)
- Ratio (Penicillium ochrochloron [21]): 10
- MFC (Trichoderma viride [22]): 61.2 µM (≈ 20 µg/mL)
- Ratio (Pseudomonas aeruginosa [23]): 10
- MIC (Penicillium ochrochloron [24]): 30.6 µM (≈ 10 µg/mL)
- MBC (Listeria monocytogenes [25]): 91.7 µM (≈ 30 µg/mL)
- MIC (Aspergillus ochraceus [26]): 30.6 µM (≈ 10 µg/mL)
- MIC (Micrococcus flavus [27]): 30.6 µM (≈ 10 µg/mL)
- MIC (Pseudomonas aeruginosa [28]): 61.2 µM (≈ 20 µg/mL)
- MIC (Enterococcus faecalis [29]): 76.5 µM (≈ 25 µg/mL)
- MBC (Staphylococcus aureus [30]): 91.7 µM (≈ 30 µg/mL)
- MFC (Aspergillus niger [31]): 61.2 µM (≈ 20 µg/mL)
- MFC (Talaromyces funiculosus [32]): 61.2 µM (≈ 20 µg/mL)
- MIC (Aspergillus niger [33]): 30.6 µM (≈ 10 µg/mL)
- MBC (Enterococcus faecalis [34]): 76.5 µM (≈ 25 µg/mL)
- Ratio (Penicillium ochrochloron [35]): 10
- MIC (Aspergillus flavus [36]): 30.6 µM (≈ 10 µg/mL)
- MFC (Aspergillus fumigatus [37]): 61.2 µM (≈ 20 µg/mL)
- MBC (Escherichia coli [38]): 61.2 µM (≈ 20 µg/mL)
- MFC (Penicillium ochrochloron [39]): 61.2 µM (≈ 20 µg/mL)
- MBC (Salmonella typhimurium [40]): 76.5 µM (≈ 25 µg/mL)
- MIC (Trichoderma viride [41]): 30.6 µM (≈ 10 µg/mL)
- MBC (Bacillus cereus [42]): 61.2 µM (≈ 20 µg/mL)
- Ratio (Aspergillus fumigatus [43]): 10
